T cruzi inh – inhibitors of intracellular T. cruzi growth, primary screen, luminescence, NIH3T3 host cells; T. cruzi beta-gal in NIH3T3, 90 h; inhibition, % (test concentration not listed); 300,000 tested, 1.4% active; AID 1885, 2009;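 active = mean inhibition across valid replicates above about 55%, limit read from the data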;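 note: signal also drops with host cell toxicity which is not excluded here; 0% = plate median of DMSO wells and 100% = zero luminescence signal; higher percent means less beta-gal luminescence so fewer parasites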
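Assay system: NIH/3T3 fibroblasts plus reporter T. cruzi. Amount: NIH/3T3 cells, 5,000 per well. Buffer or medium: DMEM, 2% fetal bovine serum. Doses: compound pinned at 50 nL/well, DMSO. Schedule: ≥90 h infection period, 3 h prior cell attachment. Signal: luminescent β-galactosidase signal after 60 min lysis. Read-out: parasite load inhibition, %.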
L major viab – Leishmania major promastigote growth inhibition, primary screen; Leishmania major promastigotes, resazurin fluorescence viability; inhibition, % at 10 µM; 200,000 tested, 9% active; in the data active = inhibition above about 50%;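 note: promastigotes grown with compound for 44 hours at 28 °C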
Lipid droplet – inhibitors of hepatocyte lipid droplet formation, primary screen, imaging, high-throughput imaging, BODIPY stain; 240,000 tested, 0.4% active; inhibition, % at 6.5 µM; AID 1656, 2009; AML12 mouse hepatocytes, oleate lipid droplets;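 active = lipid droplet intensity inhibited by at least 50%, with more than 500 cells counted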
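Material – AML12 mouse liver cells · Also added – oleate loading, 100 µM · Compound dosing – 6.5 µM single-point dosing · Times – overnight treatment with compound plus oleate · Measured by – fluorescence imaging, 20x objective, two fields per well · Read-out – percent inhibition of filter-corrected integrated lipid droplet intensity per well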
MPTP inh – mitochondrial permeability transition pore inhibitors, primary screen, biochemical, isolated mouse mitochondria, absorbance. Ca2+ swelling absorbance, 30 min. inhibition, % at 10 µM. 360,000 tested, 1.4% active. AID 602449, 2012;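 active = inhibition of 50% or more, scaled per plate between neutral and stimulator controls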;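 note: 0% = DMSO wells given calcium and 100% = 1 mM EGTA wells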
DTT redox prof – compounds producing H2O2 with reducing agent – biochemical, NIH compound library profiling, artefact control for MLSCN library redox annotation, primary screen. DTT-dependent redox cycling H2O2, phenol red/HRP absorbance; 100% = 100 µM peroxide control, 0% = buffer. activation, % at 10 µM. 200,000 tested, 0.03% active. AID 878, 2007;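 active = activation of at least 50% relative to the plate's high and low controls in the primary single-dose screen; inactive = activation below 50%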;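 note: compound incubated with DTT at 0.8 mM final as the reducing agent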
Active calls of the source: *; u = inconclusive; x = no result given. Many of the other results were omitted from the sample, so hits are more common in it than they were.

SMILES | T cruzi inh | L major viab | Lipid droplet | MPTP inh | DTT redox prof
O=C(C1CCN(CCCc2ccccc2)CC1)N(CCc1ccccc1)Cc1ccccc1 | 27 | 91* | -52 | 1 | 0
COc1ccc(NC(=O)Cc2c(F)cccc2Cl)c(OC)c1 | -4 | 43 | 4 | -1 | 0
CS(=O)(=O)Nc1cccc2cccnc12 | x | 80* | x | 1 | 2
CN(C)CCCNc1c2c(nc3cc(-c4cccc(F)c4)nn13)CCC2 | 68* | 8 | -9 | -1 | -1
Cc1ccc(NC(=O)C2CCN(S(=O)(=O)c3c(C)noc3/C=C/c3ccco3)CC2)nc1 | 0 | 16 | 0 | 1 | 0
O=C(Nc1ccc(N2CCCC2)c(Cl)c1)c1ccc([N+](=O)[O-])o1 | x | 101* | 8 | 2 | -2
CC1=C(C(=O)Nc2ccccc2C)C(c2ccc(C)o2)n2c(s/c(=C/c3ccccc3)c2=O)=N1 (centres undefined) | 37 | 75* | -8 | 0 | 0
COC(=O)CNC(=O)Cn1nc(C)c([N+](=O)[O-])c1C | -9 | -8 | 26 | 0 | -2
O=C(O)CC1S/C(=N/N=C/c2ccc(-c3ccc(Cl)cc3[N+](=O)[O-])o2)NC1=O (centres undefined) | -15 | 99* | -7 | 0 | 0
CC1CC(C)CN(C(=O)/C=C/c2ccc(S(=O)(=O)N3CCOCC3)cc2)C1 (centres undefined) | x | x | x | 0 | x
COc1ccccc1CC(=O)Nc1ccccc1O | -9 | 14 | 17 | -4 | 0
COc1cc(/C=C(\C#N)c2nc3ccccc3o2)ccc1O | 5 | x | -22 | 14 | x
Cc1cccc(CCN=c2c([N+](=O)[O-])nn(-c3ccccc3)n2O)c1 | 43 | 62* | -11 | -2 | -1
O=C(COC(=O)c1ccc(S(=O)(=O)N2CCCCC2)cc1)Nc1ccccc1Cl | x | x | x | 2 | x
CO[C@H]1CC[C@@]2(C)[C@@H](CC[C@@H]3[C@@H]2CC[C@@]2(C)[C@H]3C[C@H](C(=O)N[C@@H](CCCN=C(N)N)C(=O)NCC(=O)N[C@@H](CC(=O)O)C(N)=O)O[C@]23CCCO3)C1 | x | x | x | 0 | x
O=C1NC2=C(C(=O)CCC2)C(c2ccccc2)N1 (centres undefined) | -10 | x | 0 | -1 | x
Cc1ccc(NC(=O)CN(C)C(=O)C(C)N2CCN(Cc3ccccc3C)CC2)cc1 (centres undefined) | x | x | x | -1 | x
Cc1ccc(-n2cc(CN(C)Cc3nccn3C)c(-c3ccc(F)cc3)n2)cc1 | 48 | 80* | -23 | -1 | 0
O=C(CSc1ncccc1-c1nc2ccccc2[nH]1)Nc1ccc2c(c1)OCCO2 | -5 | 73* | 1 | 0 | 0
Cc1ccc(-c2nc(CSc3nc4ccccc4c(=O)n3CCO)cs2)cc1 | 22 | 62* | 8 | 4 | 1
CC(C1CC2CCC1C2)n1c(-c2ccco2)n[nH]c1=S (centres undefined) | -13 | 10 | 13 | -1 | -2
Oc1ccc(N2CCN(C(=S)NCCc3ccccc3)CC2)cc1 | 23 | 98* | x | 1 | 1
OCC1(Cc2cccc(Cl)c2)CCCN(Cc2sc(N3CCCC3)nc2Cl)C1 (centres undefined) | 45 | 14 | -34 | 5 | 0
COCCOC(=O)C(C#N)c1nc2ccccc2nc1N1CCN(Cc2ccccc2)CC1 (centres undefined) | 25 | 17 | 1 | 0 | -1
CCN(CC)c1ccc(/C=N/NC(=O)CN2CCCc3ccccc32)cc1 | 2 | 6 | -28 | 12 | 0
SMILES | T cruzi inh | L major viab | Lipid droplet | MPTP inh | DTT redox prof
CN(C)c1ccnc(NCc2ccccc2)c1C#N | -8 | 1 | x | 0 | 0
CCOC(=O)Cc1nc(-c2cccc(C(F)(F)F)c2)no1 | -4 | 4 | 9 | -2 | -2
COc1ccc(C(=O)/C=C/c2ccc(OC)c(CN3CCOCC3)c2)cc1 | 0 | 86* | -12 | 1 | 0
CN(C)S(=O)(=O)Oc1ccsc1C(=O)Nc1ccccc1Cl | 18 | -2 | x | 0 | 3
O=C(C1CCC(C(=O)N2CCc3ccccc32)CC1)N1CCc2ccccc21 (centres undefined) | 2 | -3 | 26 | -1 | 2
Cc1ccc(Cl)cc1NC(=O)COC(=O)c1ccc(COc2ccc3c(C)cc(=O)oc3c2)cc1 | x | 55* | 4 | x | x
Cc1cc(N2CCN(C)CC2)nc2ccc(NC(=O)c3ccc(Br)o3)cc12 | 31 | 92* | -16 | 0 | -1
O=C1c2ccccc2C(=O)c2c(NCCCN(CCO)CCO)cccc21 | u | 100* | 3 | 6 | 0
COc1ccc(-c2[nH]c(-c3ccc(C(=O)O)cc3)nc2-c2ccccc2)cc1 | -23 | -4 | x | 4 | 2
CCc1ccccc1N(CC(=O)NCc1ccco1)C(=O)c1snc(C(N)=O)c1N | -9 | 62* | x | -19 | 1
COc1ccc(CNC(=O)c2c(O)c3cccc4c3n(c2=O)CCC4)cc1OC | 7 | -6 | -19 | -8 | 0
Cc1ccc(-c2nc(SCC(=O)NCCN3C(=O)CSC3=O)[nH]c2-c2ccc(C)cc2)cc1 | 15 | 81* | x | x | -7
Cc1ccc(NC(=O)Nc2ccccc2C#N)c(Cl)c1 | -9 | 66* | x | 0 | 4
CCc1ccc(NC(=O)CSc2nnnn2C)cc1 | -8 | x | -2 | -1 | x
Nc1cc(=O)[nH]c(SCC(=O)N2CCC(Cc3ccccc3)CC2)n1 | x | x | x | -1 | x
CN(C)c1oc(/C=C/c2cccs2)nc1S(=O)(=O)c1ccccc1 | 46 | x | -43 | 0 | x
O=C(NC1CC1)C1CCN(C2CCN(C(=O)/C=C/c3ccc(F)cc3)CC2)CC1 | 5 | 66* | 10 | 2 | -1
O=C(CSc1cn[nH]n1)Nc1ccccc1C(=O)O | -18 | x | 0 | -2 | x
O=C(Cc1ccc(Cl)cc1)NNS(=O)(=O)c1ccc([N+](=O)[O-])cc1 | -1 | 68* | 1 | 0 | 3
CCn1cc(C(=O)O)c(=O)c2cc(OC)ccc21 | -34 | -8 | 1 | -2 | 0
O=c1c2cc(NC(=S)NCCCN3CCC(Cc4ccccc4)CC3)ccc2nc2n1CCCCC2 | 57* | 99* | 16 | 24 | -2
C/C(=N\NC(=O)C(c1ccccc1)c1ccccc1)c1ccccn1 | 40 | 100* | -47 | -2 | -1
C(=N\Nc1nc2ccccc2[nH]1)/c1cccs1 | -2 | 98* | x | -3 | 1
Cc1nn(-c2ccccc2)c(C)c1/C=N/Nc1nc2ccccc2[nH]1 | 66* | 100* | -3 | 1 | 0
CC(C)N1C(=O)/C(=C/c2nc3ccccc3c(=O)n2-c2ccccc2)c2ccccc21 | 77* | 100* | -6 | -1 | 1
SMILES | T cruzi inh | L major viab | Lipid droplet | MPTP inh | DTT redox prof
COc1ccc(N(CC(=O)Nc2ccccc2C(=O)NCCc2ccccc2)S(C)(=O)=O)cc1OC | x | 90* | 6 | -2 | 0
COc1ccc(S(N)(=O)=O)cc1C(=O)N(C)CC(=O)Nc1ccc(N2CCOCC2)cc1 | -8 | x | -1 | -2 | x
Cc1c(NC(=O)/C(C#N)=C/c2cccs2)c(=O)n(-c2ccccc2)n1C | -21 | 67* | -3 | 1 | 0
COc1cc([N+](=O)[O-])ccc1NC(=O)CSc1nnc(C)c(C)n1 | 0 | 1 | -15 | -2 | -1
CC(=O)N1c2ccc(S(=O)(=O)N3CCCC3)cc2CC1C(=O)Nc1cc(C)cc(C)c1 (centres undefined) | 4 | x | -17 | -1 | x
CN(CCNC(=O)c1cc2c(=O)n(C)c3ccccc3c2n1C)Cc1ccccc1 | 47 | 69* | x | 0 | 0
Cc1ccc(C2C(C=Nc3c(C)n(C)n(-c4ccccc4)c3=O)=C(c3ccccc3)Oc3ccccc32)cc1 (centres undefined) | 33 | 56* | x | 2 | 18

Screening data deposited in PubChem BioAssay by several laboratories.
